pIC50: −log10 of the molar value.

The results in this text go back to ChEMBL document CHEMBL1152946, “6-Amino-2-mercapto-3H-pyrimidin-4-one derivatives as new candidates for the antagonism at the P2Y12 receptors” (Bioorg Med Chem, 2009).

Experiment [1] in a line: Antiplatelet activity against 10^-6 M ADP-induced human platelet aggregation at 100 uM by light transmission aggregometry. The format is functional. In outline:
(§1)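 Platelet-rich plasma came from healthy volunteers' blood collected in sodium citrate (9:1) and spun at 150g, 21 °C for 10 min. Samples were prewarmed to 37 °C with compound (10^-4 M) or vehicle, then ADP was added (final 10^-5 or 10^-6 M). Shape change and aggregation were followed by light transmission for 3 min. Results are % of vehicle aggregation, mean of at least 2 experiments.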

Experiment [2] can be described thus: Antiplatelet activity against 10^-5 M ADP-induced human platelet aggregation at 100 uM by light transmission aggregometry. In kind it is functional. The procedure, abridged:
as §1

The target of experiment [3] is T1, Adenosine receptor A1 (Homo sapiens) (UniProt P30542).
T1 sequence (whole entry): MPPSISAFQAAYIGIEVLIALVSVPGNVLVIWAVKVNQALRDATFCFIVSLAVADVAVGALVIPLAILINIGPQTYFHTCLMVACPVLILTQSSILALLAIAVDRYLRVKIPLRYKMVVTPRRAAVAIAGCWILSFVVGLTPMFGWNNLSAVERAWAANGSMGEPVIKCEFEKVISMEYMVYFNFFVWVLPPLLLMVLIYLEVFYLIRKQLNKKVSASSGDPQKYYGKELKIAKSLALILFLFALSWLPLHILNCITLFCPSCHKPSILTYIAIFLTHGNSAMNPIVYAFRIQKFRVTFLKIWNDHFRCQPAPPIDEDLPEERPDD
Description: Displacement of [3H]DPCPX from human adenosine A1 receptor expressed in CHO cells at 10 uM. The format is cell-based. In outline:
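Membranes from CHO cells expressing hA1 (50 µg protein) were incubated with [3H]DPCPX 1 nM in 50 mM Tris HCl pH 7.4 for 120 min at 25 °C. Non-specific binding was defined with 10 µM CHA. Bound ligand was separated by GF/B filtration and counted by scintillation. Results are % displacement of specific binding at the bracketed test concentration, mean ± SEM of four experiments in triplicate.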
In general terms: Loss of bound radioactivity is the signal in a displacement assay; it reports binding, not function.

The target of experiment [4] is Adenosine receptor A2b (Homo sapiens) (UniProt P29275). Description: Antagonist activity at human adenosine A2b receptor expressed in CHO cells expressed in inhibition of cAMP level. Also on record: concentration or dose not given beside the values. The note with it: concentration not given here. In general terms: Changes in cAMP serve as a functional read-out for many G protein-coupled receptors.

The target of experiment [5] is T2, Adenosine receptor A3 (Homo sapiens) (UniProt P0DMS8).
T2 sequence (whole entry): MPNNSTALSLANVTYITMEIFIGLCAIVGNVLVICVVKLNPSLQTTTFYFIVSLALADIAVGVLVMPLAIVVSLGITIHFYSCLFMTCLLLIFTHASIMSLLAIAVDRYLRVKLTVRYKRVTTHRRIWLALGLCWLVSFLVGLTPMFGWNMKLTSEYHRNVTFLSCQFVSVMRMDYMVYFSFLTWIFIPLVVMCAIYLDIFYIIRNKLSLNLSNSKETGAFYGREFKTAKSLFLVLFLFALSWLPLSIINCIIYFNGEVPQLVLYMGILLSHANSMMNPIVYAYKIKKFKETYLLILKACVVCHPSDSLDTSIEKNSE
Put plainly: Displacement of [3H]ABMECA from human adenosine A3 receptor expressed in CHO cells at 10 uM. The format is cell-based. To be noted: in the assay text read “[125I]ABMECA” for “[3H]ABMECA”. The procedure, abridged: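 Non-specific binding was defined with 1 µM AB-MECA. Samples were filtered on GF/B and radioactivity was counted. Results are % displacement at the tested concentration, mean ± SEM of four experiments in triplicate.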

In experiment [6] the target is Adenosine receptor A2b (Homo sapiens) (UniProt P29275). Put plainly: Antagonist activity at human adenosine A2b receptor expressed in CHO cells expressed in inhibition of NECA-induced cAMP level. Also on record: concentration or dose not given beside the values. The note with it: concentration not given here.
The target in experiment [7] is Adenosine receptor A2a (Homo sapiens) (UniProt P29274). Description: Displacement of [3H]ZM241385 from human adenosine A2A receptor expressed in CHO cells at 10 uM. The format is cell-based. In outline: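 Membranes from CHO cells expressing hA2A (50 µg protein) were incubated with [3H]ZM-241385 1 nM in 50 mM Tris HCl with 10 mM MgCl2, pH 7.4, for 60 min at 4 °C. Non-specific binding was defined with 1 µM ZM-241385. Samples were filtered on GF/B and counted by scintillation. Results are % displacement at the tested concentration, mean ± SEM of four experiments in triplicate.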

The next experiment addresses P2Y purinoceptor 12 (Homo sapiens, UniProt Q9H244). Description: Antagonist activity at human recombinant P2Y12 receptor expressed in CHO FlpIn cells assessed as reduction n 2-methylthio-ADP mediated inhibition of forskolin-induced cAMP response element-directed luciferase expression by bright-glo assay. In kind it is functional, cell-based. In outline:
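CHO FlpIN cells stably expressing human P2Y12 were transiently transfected with a pCRE-luc reporter. After 24 h they were switched to physiological salt solution and exposed to forskolin 1 µM ± 2-methylthio-ADP 10 nM plus varying antagonist concentrations (DMSO vehicle) for 3.5 h at 37 °C. Luminescence was read after lysis with Bright-Glo. Responses are % of 2-methylthio-ADP response with DMSO only; n=4–8.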

The target in experiment [8] is T2, Adenosine receptor A3 (Homo sapiens). Put plainly: Displacement of [125I]ABMECA from human adenosine A3 receptor expressed in CHO cells at 10 uM.

Sequence of Adenosine receptor A2a (Homo sapiens) (P29274 whole entry): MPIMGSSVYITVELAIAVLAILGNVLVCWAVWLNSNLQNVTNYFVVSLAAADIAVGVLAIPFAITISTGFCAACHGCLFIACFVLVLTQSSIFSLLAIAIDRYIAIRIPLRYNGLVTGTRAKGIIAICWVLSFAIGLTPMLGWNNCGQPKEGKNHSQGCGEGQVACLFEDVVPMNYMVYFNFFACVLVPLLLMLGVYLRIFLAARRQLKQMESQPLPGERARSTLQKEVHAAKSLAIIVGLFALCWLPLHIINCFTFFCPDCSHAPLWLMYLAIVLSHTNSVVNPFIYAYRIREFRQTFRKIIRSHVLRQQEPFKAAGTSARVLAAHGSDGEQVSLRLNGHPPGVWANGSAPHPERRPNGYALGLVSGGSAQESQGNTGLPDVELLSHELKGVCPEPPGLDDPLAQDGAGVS
Sequence of P2Y purinoceptor 12 (Q9H244 whole entry): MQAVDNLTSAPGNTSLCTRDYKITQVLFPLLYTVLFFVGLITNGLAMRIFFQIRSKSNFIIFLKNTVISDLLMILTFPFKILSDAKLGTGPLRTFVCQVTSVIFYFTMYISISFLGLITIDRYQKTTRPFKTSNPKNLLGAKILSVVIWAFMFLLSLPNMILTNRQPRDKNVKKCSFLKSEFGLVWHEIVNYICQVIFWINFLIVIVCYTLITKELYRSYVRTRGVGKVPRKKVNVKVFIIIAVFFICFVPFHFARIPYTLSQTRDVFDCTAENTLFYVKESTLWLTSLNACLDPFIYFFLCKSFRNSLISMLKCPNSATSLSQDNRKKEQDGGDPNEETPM

As for `Nc1cc(OS(=O)(=O)c2ccccc2Cl)nc(SCc2ccccc2Cl)n1`, the results for the Activity in [1] and in experiment [2] were 92% and 96%, respectively.

In the case of `CN(C)c1cccc2c(S(=O)(=O)Oc3cc(N)nc(SCCN)n3)cccc12`, the figures for the Activity in experiment [1] and in experiment [2] were 83% and 99%, respectively.

Take `Nc1cc(OS(=O)(=O)c2ccccc2Cl)nc(SCC(F)(F)F)n1`: the Activity in experiment [1] is reported as 97%; in experiment [2], 102%.

In general, inhibition refers to how much of the control response was suppressed. On to `Cc1ccc(S(=O)(=O)NCCSc2nc(N)cc(=O)[nH]2)cc1`, for which the Activity in experiment [1] amounted to 51%; in experiment [3], 6%; in [2], 89%; in experiment [5], 44%; in experiment [7], 1%. For the same compound, the inhibition in experiment [4] was 5%; in experiment [6], 3%.

`CN(C)c1cccc2c(S(=O)(=O)Oc3cc(N)nc(SCc4ccccc4Cl)n3)cccc12`: the Activity in experiment [1] is on record as 96%; in experiment [2], 101%.

Regarding `O=c1cc(O)nc(SCc2ccccc2Cl)[nH]1`, the Activity in [1] is 97%; in experiment [2] it was 96%.

On to `Nc1cc(OS(=O)(=O)c2ccccc2Cl)nc(SCCO)n1`, for which the Activity is reported as 110% in [1] and 100% in experiment [2].

As for `Cc1ccc(S(=O)(=O)Oc2cc(N)nc(SCC(F)(F)F)n2)cc1`, the Activity is 105% in experiment [1] and 101% in [2].

With `CN(C)c1cccc2c(S(=O)(=O)Oc3cc(N)nc(SCC(F)(F)F)n3)cccc12`, the results for the Activity in [1] and in experiment [2] were 115% and 104%, respectively.

For the compound `Nc1cc(OCc2ccccc2Cl)nc(SCc2ccccc2Cl)n1`, the results for the Activity in [1] and in experiment [2] were 86% and 95%, respectively.

With `CC(C)(C)OC(=O)NCCSc1nc(N)cc(=O)[nH]1`, the Activity is 40% in experiment [1]; 7% in experiment [3]; 76% in experiment [2]; 21% in [5]; 7% in experiment [7]. Besides, the results for the inhibition in [4] and in [6] were 3% and 8%, respectively.

With `Cc1ccc(S(=O)(=O)Oc2cc(N)nc(SCc3ccccc3Cl)n2)cc1`, the results for the Activity in [1] and in [2] were 68% and 100%, respectively.

For `O=C(Nc1ccccc1)Nc1cc(=O)[nH]c(SCc2ccccc2Cl)n1`, the results for the Activity in [1] and in experiment [2] were 91% and 94%, respectively.

For `CN(C)c1cccc2c(S(=O)(=O)Oc3cc(N)nc(SCCO)n3)cccc12`, the Activity in experiment [1] amounted to 93%; in [3] it was 48%; in [2] it was 100%; in experiment [5], 47%; in experiment [7] it was 1%. In addition, the inhibition in [4] came out at 7%; in [6] it was 5%.

The pIC50 is the negative decadic logarithm of the IC50, by convention in mol/L. In the case of `Cc1ccc(S(=O)(=O)Oc2cc(N)nc(SCCN)n2)cc1`, the Activity was 37% in experiment [1]; 3% in experiment [3]; 96% in experiment [2]; 36% in experiment [8]; 18% in [7]. Also, at P2Y purinoceptor 12, the negative-log IC50 (pIC50) was 5.09. The values for the inhibition in experiment [4] and in [6] were 10% and 7%, respectively.

With `Nc1cc(=O)[nH]c(SC(c2ccccc2)(c2ccccc2)c2ccccc2)n1`, the Activity stood at 81% in [1] and 100% in experiment [2].

For the compound `Cc1ccc(S(=O)(=O)Oc2cc(N)nc(SCCO)n2)cc1`, the Activity in [1] is 57%; in [3], 2%; in experiment [2], 99%; in [5] it was 46%; in [7] it was 1%. In addition, the inhibition in experiment [4] was 2%; in [6] it was 4%.

As for `Nc1cc(=O)[nH]c(SCCO)n1`, the Activity in [1] is reported as 114%; in experiment [2], 99%.

In the case of `CCCCCSc1nc(N)cc(OS(=O)(=O)c2ccc(C)cc2)n1`, the Activity in experiment [1] came to 96%; in experiment [2], 88%.

`Cc1ccc(S(=O)(=O)Oc2cc(N)nc(SCCNC(=O)OC(C)(C)C)n2)cc1`: the Activity in experiment [1] is 75%; in experiment [2] it was 97%.

With `Nc1cc(=O)[nH]c(SCc2ccccc2Cl)n1`, the values for the Activity in experiment [1] and in experiment [2] were 88% and 101%, respectively.

`Cn1c(SCc2ccccc2Cl)nc(N)cc1=O`: the Activity in experiment [1] stood at 61%; in experiment [2] it was 88%.

Regarding `CSc1nc(N)cc(OS(=O)(=O)c2ccc(C)cc2)n1`, the Activity came to 120% in experiment [1] and 96% in experiment [2].

Take `CCCCCSc1nc(N)cc(O)n1`: the figures for the Activity in experiment [1] and in experiment [2] were 63% and 100%, respectively.

For the compound `CCCCCSc1nc(N)cc(OS(=O)(=O)c2ccccc2Cl)n1`, the Activity was determined as 58% in experiment [1]; 4% in [3]; 95% in [2]; 23% in experiment [8]; 1% in experiment [7]. The inhibition in [4] was determined as 8%; in [6], 10%.

As to `Cc1ccc(S(=O)(=O)Nc2cc(N)nc(SCCN)n2)cc1`, the Activity in [1] and in experiment [2] was 91% each time.
